Data set [1] in a line: Induction of contraction in rabbit smooth muscle. The data set is classed as functional, tissue-based, Oryctolagus cuniculus, Muscle tissue. The method, boiled down: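 Rabbit smooth muscle contractility assay; EC50 taken as the concentration giving 50% of maximal possible contraction.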
The test system of data set [2] is Streptococcus pneumoniae. As to the kind of experiment: Antibacterial activity against erythromycin-sensitive Streptococcus pneumoniae ATCC 6301. The data set is classed as functional. The procedure, abridged: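 MIC determined by growth inhibition; routine screening used the highly erythromycin-sensitive strain S. pneumoniae ATCC6301.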
In data set [3] the target is T1, hERG (KCNH2) (Homo sapiens, UniProt Q12809). As to the kind of experiment: Inhibition of human ERG at 30 uM.
T1 sequence (Q12809 whole entry): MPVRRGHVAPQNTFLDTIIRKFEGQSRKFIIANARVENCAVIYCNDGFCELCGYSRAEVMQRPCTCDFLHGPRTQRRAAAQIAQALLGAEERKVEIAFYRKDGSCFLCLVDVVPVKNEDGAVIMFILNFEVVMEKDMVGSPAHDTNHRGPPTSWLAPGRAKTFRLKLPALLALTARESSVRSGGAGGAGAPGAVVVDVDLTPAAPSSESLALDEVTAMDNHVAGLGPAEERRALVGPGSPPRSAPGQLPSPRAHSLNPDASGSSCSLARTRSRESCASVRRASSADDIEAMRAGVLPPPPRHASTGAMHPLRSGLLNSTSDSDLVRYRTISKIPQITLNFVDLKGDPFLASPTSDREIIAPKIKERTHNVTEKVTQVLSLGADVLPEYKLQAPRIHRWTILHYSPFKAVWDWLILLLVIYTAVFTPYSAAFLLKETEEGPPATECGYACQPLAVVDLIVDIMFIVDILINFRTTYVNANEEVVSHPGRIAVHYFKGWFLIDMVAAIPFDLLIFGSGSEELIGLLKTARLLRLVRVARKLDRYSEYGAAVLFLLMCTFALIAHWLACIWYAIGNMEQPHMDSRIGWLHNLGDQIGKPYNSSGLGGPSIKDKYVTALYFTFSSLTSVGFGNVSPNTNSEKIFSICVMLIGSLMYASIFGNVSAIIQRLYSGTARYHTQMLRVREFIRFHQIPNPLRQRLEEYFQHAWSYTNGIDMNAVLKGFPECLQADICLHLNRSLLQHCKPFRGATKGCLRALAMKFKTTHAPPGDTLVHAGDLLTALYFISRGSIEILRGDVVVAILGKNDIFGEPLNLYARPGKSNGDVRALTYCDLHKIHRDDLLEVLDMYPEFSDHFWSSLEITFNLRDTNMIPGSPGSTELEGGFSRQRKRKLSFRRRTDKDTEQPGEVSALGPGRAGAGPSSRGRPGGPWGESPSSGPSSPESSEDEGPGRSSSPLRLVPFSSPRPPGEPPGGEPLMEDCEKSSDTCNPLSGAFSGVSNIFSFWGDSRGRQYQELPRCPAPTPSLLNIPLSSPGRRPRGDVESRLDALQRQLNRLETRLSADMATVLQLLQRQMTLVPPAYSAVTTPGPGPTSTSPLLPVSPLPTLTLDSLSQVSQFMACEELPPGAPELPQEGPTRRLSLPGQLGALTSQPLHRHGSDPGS
Data set [4] addresses T1, hERG (KCNH2). As to the kind of experiment: Inhibition of human ERG at 300 uM.
Data set [5] in a line: Induction of contraction in rabbit smooth muscle at EC90 concentration after three cycles of administration and washout measured after 4th dose. Type of data set: functional, Oryctolagus cuniculus, Muscle tissue. The method, boiled down: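 Rabbit smooth muscle contractility; drug applied at EC90 concentration through three cycles of administration and washout, tachyphylaxis reported as % contractility response then obtained.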

The values that follow come from ChEMBL document CHEMBL1268902, “9-Dihydroerythromycin ethers as motilin agonists--developing structure-activity relationships for potency and safety” (Bioorg Med Chem, 2010).

pEC50: −log10 of the molar value. Converted amounts (≈) assume the structure as drawn. Where only a bound is given, the exact number is not on record here.

The pEC50 is the negative decadic logarithm of the EC50, by convention in mol/L. By MIC is commonly meant the smallest concentration in the dilution series that meets the test's criterion for growth inhibition. Low readings indicate a more susceptible organism, high ones a less susceptible organism. One may read the inhibition as the change of the read-out against control, counted positive when it falls. Compound `CC[C@H]1OC(=O)[C@H](C)[C@@H](O[C@H]2C[C@@](C)(OC)[C@@H](O)[C@H](C)O2)[C@H](C)[C@@H](O[C@@H]2O[C@H](C)C[C@H](N(C)C(C)C)[C@H]2O)[C@](C)(O)C[C@@H](C)[C@H](OCCN)[C@H](C)[C@@H](O)[C@]1(C)O` showed a negative-log EC50 (pEC50) in data set [1] of 5.64. It took 128 µg/mL (≈ 159 µM) to inhibit growth in data set [2] (MIC). The same compound showed an inhibition at 30 µM in data set [3] of 25%. The compound further yielded an inhibition at 300 µM in data set [4] of 76%.
For the compound `CC[C@H]1OC(=O)[C@H](C)[C@@H](O[C@H]2C[C@@](C)(OC)C[C@H](C)O2)[C@H](C)[C@@H](O[C@@H]2O[C@H](C)C[C@H](N(C)C(C)C)[C@H]2O)[C@]2(C)CC(C)=C(O2)[C@H](C)C(=O)[C@]1(C)OC`, the pEC50 in data set [1] is 7.96. The same compound yielded an Activity in data set [5] of 9%. This compound came in with an inhibition at 30 µM in data set [3] of 84%. The compound further gave an inhibition at 300 µM in data set [4] of 100%.
For `CC[C@H]1OC(=O)[C@H](C)[C@@H](O[C@H]2C[C@@](C)(OC)[C@@H](O)[C@H](C)O2)[C@H](C)[C@@H](O[C@@H]2O[C@H](C)C[C@H](N(C)C(C)C)[C@H]2O)[C@](C)(O)C[C@@H](C)[C@H](OCCNC=O)[C@H](C)[C@@H](O)[C@]1(C)O`, in data set [1], the pEC50 is 7.51. For the same compound, in data set [2], the minimum inhibitory concentration (MIC) was over 128 µg/mL. Also, in data set [5], the Activity amounted to 100%. The same compound displayed an inhibition at 30 µM in data set [3] of 8%. Further, testing at 300 µM in data set [4] gave an inhibition of 47%.
The corresponding values for `CC[C@H]1OC(=O)[C@H](C)[C@@H](O[C@H]2C[C@@](C)(OC)[C@@H](O)[C@H](C)O2)[C@H](C)[C@@H](O[C@@H]2O[C@H](C)C[C@H](N(C)C(C)C)[C@H]2O)[C@](C)(O)C[C@@H](C)[C@H](OCCNC(C)=O)[C@H](C)[C@@H](O)[C@]1(C)O` are 7.32, over 128 µg/mL, 94%, 47% and 73%.
With `CC[C@H]1OC(=O)[C@H](C)[C@@H](O[C@H]2C[C@@](C)(OC)[C@@H](O)[C@H](C)O2)[C@H](C)[C@@H](O[C@@H]2O[C@H](C)C[C@H](N(C)C(C)C)[C@H]2O)[C@](C)(O)C[C@@H](C)[C@H](OCCNC(=O)c2ccc3[nH]cnc3c2)[C@H](C)[C@@H](O)[C@]1(C)O`, the negative logarithm of the EC50 (pEC50) in data set [1] is 7.43. This compound had an MIC in data set [2] of 128 µg/mL (≈ 135 µM). Besides, the Activity in data set [5] is 94%. Besides, the inhibition at 30 µM in data set [3] is 71%. Moreover, in data set [4], the inhibition at 300 µM is 100%.
The compound `CC[C@H]1OC(=O)[C@H](C)[C@@H](O[C@H]2C[C@@](C)(OC)[C@@H](O)[C@H](C)O2)[C@H](C)[C@@H](O[C@@H]2O[C@H](C)C[C@H](N(C)C(C)C)[C@H]2O)[C@](C)(O)C[C@@H](C)[C@H](OCCNC(=O)OC)[C@H](C)[C@@H](O)[C@]1(C)O` showed a pEC50 in data set [1] of 6.89. The compound also displayed an MIC in data set [2] of 128 µg/mL (≈ 148 µM). The inhibition at 30 µM in data set [3] was 40%. Also, in data set [4], the inhibition at 300 µM is 95%.
The corresponding values for `CCOC(=O)NCCO[C@@H]1[C@H](C)[C@@H](O)[C@](C)(O)[C@@H](CC)OC(=O)[C@H](C)[C@@H](O[C@H]2C[C@@](C)(OC)[C@@H](O)[C@H](C)O2)[C@H](C)[C@@H](O[C@@H]2O[C@H](C)C[C@H](N(C)C(C)C)[C@H]2O)[C@](C)(O)C[C@H]1C` are 7.00, 64 µg/mL (≈ 72.8 µM), 67% and 100%.
In data set [1], `CCNC(=O)NCCO[C@@H]1[C@H](C)[C@@H](O)[C@](C)(O)[C@@H](CC)OC(=O)[C@H](C)[C@@H](O[C@H]2C[C@@](C)(OC)[C@@H](O)[C@H](C)O2)[C@H](C)[C@@H](O[C@@H]2O[C@H](C)C[C@H](N(C)C(C)C)[C@H]2O)[C@](C)(O)C[C@H]1C` gave a negative-log EC50 (pEC50) of 7.00. In data set [2], this compound showed an MIC of over 128 µg/mL. For the same compound, in data set [5], the Activity is given as 88%. Besides, the inhibition at 30 µM in data set [3] is 20%. Further, at 300 µM the inhibition in data set [4] was 57%.
As to `CCNC(=S)NCCO[C@@H]1[C@H](C)[C@@H](O)[C@](C)(O)[C@@H](CC)OC(=O)[C@H](C)[C@@H](O[C@H]2C[C@@](C)(OC)[C@@H](O)[C@H](C)O2)[C@H](C)[C@@H](O[C@@H]2O[C@H](C)C[C@H](N(C)C(C)C)[C@H]2O)[C@](C)(O)C[C@H]1C`, the pEC50 in data set [1] was 6.66. In addition, the MIC in data set [2] is over 120 µg/mL. Moreover, 30 µM produced 36% inhibition in data set [3]. The same compound yielded an inhibition at 300 µM in data set [4] of 88%.
`CCCNC(=S)NCCO[C@@H]1[C@H](C)[C@@H](O)[C@](C)(O)[C@@H](CC)OC(=O)[C@H](C)[C@@H](O[C@H]2C[C@@](C)(OC)[C@@H](O)[C@H](C)O2)[C@H](C)[C@@H](O[C@@H]2O[C@H](C)C[C@H](N(C)C(C)C)[C@H]2O)[C@](C)(O)C[C@H]1C` gave a negative-log EC50 (pEC50) in data set [1] of 6.68. This compound also gave a minimal inhibitory concentration (MIC) in data set [2] of 128 µg/mL (≈ 141 µM). In data set [3], this compound showed an inhibition at 30 µM of 53%. For the same compound, testing at 300 µM in data set [4] gave an inhibition of 100%.
The corresponding values for `CC[C@H]1OC(=O)[C@H](C)[C@@H](O[C@H]2C[C@@](C)(OC)[C@@H](O)[C@H](C)O2)[C@H](C)[C@@H](O[C@@H]2O[C@H](C)C[C@H](N(C)C(C)C)[C@H]2O)[C@](C)(O)C[C@@H](C)[C@H](OCCNC(C)C)[C@H](C)[C@@H](O)[C@]1(C)O` are 5.70, 64 µg/mL (≈ 75.4 µM), 40% and 93%.
Regarding `CC[C@H]1OC(=O)[C@H](C)[C@@H](O[C@H]2C[C@@](C)(OC)[C@@H](O)[C@H](C)O2)[C@H](C)[C@@H](O[C@@H]2O[C@H](C)C[C@H](N(C)C(C)C)[C@H]2O)[C@](C)(O)C[C@@H](C)[C@H](OCCNC(=N)N)[C@H](C)[C@@H](O)[C@]1(C)O`, in data set [1], the negative logarithm of the EC50 (pEC50) was 5.44.
The compound `CC[C@H]1OC(=O)[C@H](C)[C@@H](O[C@H]2C[C@@](C)(OC)[C@@H](O)[C@H](C)O2)[C@H](C)[C@@H](O[C@@H]2O[C@H](C)C[C@H](N(C)C(C)C)[C@H]2O)[C@](C)(O)C[C@@H](C)[C@H](OCc2csc(C)n2)[C@H](C)[C@@H](O)[C@]1(C)O` had a pEC50 in data set [1] of 6.32. Further, in data set [2], the MIC was found to be 128 µg/mL (≈ 146 µM). In data set [3], the inhibition at 30 µM turned out to be 63%. For the same compound, in data set [4], the inhibition at 300 µM is 100%.
In data set [1], `CC[C@H]1OC(=O)[C@H](C)[C@@H](O[C@H]2C[C@@](C)(OC)[C@@H](O)[C@H](C)O2)[C@H](C)[C@@H](O[C@@H]2O[C@H](C)C[C@H](N(C)C(C)C)[C@H]2O)[C@](C)(O)C[C@@H](C)[C@H](OCc2nccs2)[C@H](C)[C@@H](O)[C@]1(C)O` showed a pEC50 of 6.54. Further, in data set [2], the minimum inhibitory concentration (MIC) came out at 128 µg/mL (≈ 149 µM). Further, the inhibition at 30 µM in data set [3] was found to be 61%. In data set [4], this compound had an inhibition at 300 µM of 100%.
In the same order, the values of `CC[C@H]1OC(=O)[C@H](C)[C@@H](O[C@H]2C[C@@](C)(OC)[C@@H](O)[C@H](C)O2)[C@H](C)[C@@H](O[C@@H]2O[C@H](C)C[C@H](N(C)C(C)C)[C@H]2O)[C@](C)(O)C[C@@H](C)[C@H](OCc2ccncc2)[C@H](C)[C@@H](O)[C@]1(C)O` are 6.38, 128 µg/mL (≈ 150 µM), 68% and 100%.
As to `CC[C@H]1OC(=O)[C@H](C)[C@@H](O[C@H]2C[C@@](C)(OC)[C@@H](O)[C@H](C)O2)[C@H](C)[C@@H](O[C@@H]2O[C@H](C)C[C@H](N(C)C(C)C)[C@H]2O)[C@](C)(O)C[C@@H](C)[C@H](OCc2nc[nH]n2)[C@H](C)[C@@H](O)[C@]1(C)O`, the pEC50 in data set [1] was 7.27. The compound further displayed an MIC in data set [2] of 128 µg/mL (≈ 151 µM). Moreover, the Activity in data set [5] came to 97%. In data set [3], this compound gave an inhibition at 30 µM of 8%. This compound also returned an inhibition at 300 µM in data set [4] of 40%.
Turning to `CC[C@H]1OC(=O)[C@H](C)[C@@H](O[C@H]2C[C@@](C)(OC)[C@@H](O)[C@H](C)O2)[C@H](C)[C@@H](O[C@@H]2O[C@H](C)C[C@H](N(C)C(C)C)[C@H]2O)[C@](C)(O)C[C@@H](C)[C@H](OCc2c[nH]cn2)[C@H](C)[C@@H](O)[C@]1(C)O`, the pEC50 in data set [1] is 7.20. Besides, the inhibition at 30 µM in data set [3] is 48%. For the same compound, the inhibition at 300 µM in data set [4] is 98%.
In turn, `CC[C@H]1OC(=O)[C@H](C)[C@@H](O[C@H]2C[C@@](C)(OC)[C@@H](O)[C@H](C)O2)[C@H](C)[C@@H](O[C@@H]2O[C@H](C)C[C@H](N(C)C(C)C)[C@H]2O)[C@](C)(O)C[C@@H](C)[C@H](OCC(=O)NC)[C@H](C)[C@@H](O)[C@]1(C)O` had a pEC50 in data set [1] of 7.24. The compound also registered an MIC in data set [2] of 128 µg/mL (≈ 153 µM). Also, the Activity in data set [5] came to 89%.
Compound `CC[C@H]1OC(=O)[C@H](C)[C@@H](O[C@H]2C[C@@](C)(OC)CC(C)O2)[C@H](C)[C@@H](O[C@@H]2O[C@H](C)C[C@H](N(C)CC)[C@H]2O)C2(C)CC(C)=C(O2)[C@H](C)[C@@H](O)[C@H]1C` (single isomer, unassigned) gave a negative-log EC50 (pEC50) in data set [1] of 8.15. In data set [5], this compound came in with an Activity of 22%.
In the same order, the values of `CC[C@H]1OC(=O)[C@H](C)[C@@H](O[C@H]2C[C@@](C)(OC)[C@@H](O)[C@H](C)O2)[C@H](C)[C@@H](O[C@@H]2O[C@H](C)C[C@H](N(C)C(C)C)[C@H]2O)[C@](C)(O)C[C@@H](C)[C@H](O)[C@H](C)[C@@H](O)[C@]1(C)O` [3 9-DIHYDRO-N-DESMETHYL-N-ISOPROPYLERYTHROMYCIN A] are 6.59 and 85%.
The corresponding values for `CC[C@H]1OC(=O)[C@H](C)[C@@H](O[C@H]2C[C@@](C)(OC)[C@@H](O)[C@H](C)O2)[C@H](C)[C@@H](O[C@@H]2O[C@H](C)C[C@H](N(C)C)[C@H]2O)[C@](C)(O)C[C@@H](C)C(=O)[C@H](C)[C@@H](O)[C@]1(C)O` [ERYTHROMYCIN] are 5.92 and 97%.
